Data: ChEMBL document CHEMBL1828573, “Synthesis and biological evaluation of the glycoside (25R)-3β,16β-diacetoxy-22-oxocholest-5-en-26-yl β-d-glucopyranoside: a selective anticancer agent in cervicouterine cell lines” (Eur J Med Chem, 2011)
Calls of active or inactive are those of the source. No cut-off for these calls is given here.

Tests used:
Ca-Ski [1] = assay: Antiproliferative activity human CaSki cells after 24 hrs by crystal violet staining; format: functional, cell-based
Method in brief: (§1)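 Cells in RPMI-1640 with 5% newborn calf serum, 37 °C, 5% CO2, exponential phase. Seeded at 7500 cells/well and grown 24 h, then exposed over a concentration range in ethanol vehicle; controls got 1% ethanol. After 24 h, crystal violet staining with absorbance at 590 nm. IC50 taken from the decrease in cell population.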

[2] = Antiproliferative activity human ViBo cells after 24 hrs by crystal violet staining; format: functional, cell-based; method in brief: as §1
HeLa [3] = assay: Antiproliferative activity human HeLa cells after 24 hrs by crystal violet staining; format: functional, cell-based; method in brief: as §1
PBMC [4] = assay: Antiproliferative activity human PBMC assessed as proliferating cells at 33.9 uM after 72 hrs using FITC-A staining by flow cytometry; format: cell-based
Method in brief: (§2)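 Enriched lymphocytes from one healthy donor: non-adherent cells kept after 1 h at 37 °C. Labelled with CFSE for 15 min at room temperature in the dark, quenched with NCS, washed. Plated at 2 × 10^5 cells/well, unstimulated, PHA-stimulated or treated, with ethanol 1% vehicle control. Five replicates, 72 h at 37 °C. Then 1% formaldehyde fixation and flow cytometry, ≥20,000 events.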

PBMC [5] = assay: Antiproliferative activity human PBMC assessed as non-proliferating cells at 33.9 uM after 72 hrs using FITC-A staining by flow cytometry; format: cell-based; method in brief: as §2
Ca-Ski [6] = assay: Cell cycle arrest at G1-phase in human CaSki cells at 29.5 to 33.9 uM after 24 hrs using propidium iodine staining by flow cytometry; format: functional, cell-based
Method in brief: (§3)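 Seeded at 10^5 cells/mL and grown 24 h, then exposed to 33.9 or 29.5 µM. Harvested with versene and fixed/permeabilized in 50% methanol in PBS. Treated with RNase (2.5 U/mL), stained with propidium iodide (0.2 mg/mL), DNA content analysed by G1, S, G2/M and SubG1.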

Ca-Ski [7] = assay: Cell cycle arrest at S-phase in human CaSki cells at 29.5 to 33.9 uM after 24 hrs using propidium iodine staining by flow cytometry; format: functional, cell-based; method in brief: as §3
Ca-Ski [8] = assay: Cell cycle arrest at G2/M-phase in human CaSki cells at 29.5 to 33.9 uM after 24 hrs using propidium iodine staining by flow cytometry; format: functional, cell-based; method in brief: as §3
Ca-Ski [9] = assay: Induction of apoptosis in human CaSki cells assessed as increase in cell nuclei released from broken cell at 29.5 to 33.9 uM after 24 hrs using propidium iodine staining by flow cytometry; format: functional, cell-based; method in brief: as §3
Ca-Ski [10] = assay: Induction of apoptosis in human CaSki cells assessed as decrease in DNA level at 29.5 to 33.9 uM after 24 hrs using propidium iodine staining by flow cytometry; format: functional, cell-based; method in brief: as §3
[11] = Cell cycle arrest at G2/M-phase in human ViBo cells at 29.5 to 33.9 uM after 24 hrs using propidium iodine staining by flow cytometry; format: functional, cell-based; method in brief: as §3
HeLa [12] = assay: Cell cycle arrest at G2/M-phase in human HeLa cells at 29.5 to 33.9 uM after 24 hrs using propidium iodine staining by flow cytometry; format: functional, cell-based; method in brief: as §3
[13] = Cell cycle arrest at S-phase in human ViBo cells at 29.5 to 33.9 uM after 24 hrs using propidium iodine staining by flow cytometry; format: functional, cell-based; method in brief: as §3
HeLa [14] = assay: Cell cycle arrest at S-phase in human HeLa cells at 29.5 to 33.9 uM after 24 hrs using propidium iodine staining by flow cytometry; format: functional, cell-based; method in brief: as §3
Ca-Ski [15] = assay: Cytotoxicity against human CaSki cells assessed as LDH release at IC50 after 24 hrs by spectrophotometry; format: functional
[16] = Cytotoxicity against human ViBo cells assessed as LDH release at IC50 after 24 hrs by spectrophotometry; format: functional
HeLa [17] = assay: Cytotoxicity against human HeLa cells assessed as LDH release at IC50 after 24 hrs by spectrophotometry; format: functional
[18] = Cytotoxicity against human PHA-stimulated lymphocytes assessed as LDH release at 33.9 uM after 72 hrs by spectrophotometry; format: cell-based; conditions: lymphocyte
Method in brief: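 Lymphocytes exposed to compound or ethanol (10 µL/mL); PHA-activated lymphocytes (15 µL/mL) served as control. After 72 h, LDH released into the culture supernatant measured. Mean ± S.D. of three independent experiments with three repetitions.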

Ca-Ski [19] = assay: Induction of apoptosis in human CaSki cells assessed as induction of active caspase-3 expression at 29.5 to 33.9 uM using FITC/DAPI staining by epifluorescence microscopy; format: functional, cell-based
Method in brief: (§4)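 Seeded at 5 × 10^4 cells/mL in RPMI-1640 with 5% NCS for 24 h, then treated with 33.9 or 29.5 µM. Formaldehyde fixation 15 min, 0.5% Triton X-100 permeabilization, blocking. Rabbit anti-active caspase-3 (1:50), then FITC goat anti-rabbit (1:200). DAPI counterstain; fluorescence microscopy.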

ViBo [20] = assay: Induction of apoptosis in human ViBo cells assessed as induction of active caspase-3 expression at 29.5 to 33.9 uM using FITC/DAPI staining by epifluorescence microscopy; format: functional, cell-based; method in brief: as §4
HeLa [21] = assay: Induction of apoptosis in human HeLa cells assessed as induction of active caspase-3 expression at 29.5 to 33.9 uM using FITC/DAPI staining by epifluorescence microscopy; format: functional, cell-based; method in brief: as §4
Ca-Ski [22] = assay: Induction of apoptosis in human CaSki cells assessed as DNA fragmentation at IC50 after 24 hrs by TUNEL assay; format: functional, cell-based
ViBo [23] = assay: Induction of apoptosis in human ViBo cells assessed as DNA fragmentation at IC50 after 24 hrs by TUNEL assay; format: functional, cell-based
HeLa [24] = assay: Induction of apoptosis in human HeLa cells assessed as DNA fragmentation at IC50 after 24 hrs by TUNEL assay; format: functional, cell-based

CC(=O)O[C@H]1CC[C@@]2(C)C(=CC[C@H]3[C@@H]4C[C@H](OC(C)=O)[C@H]([C@H](C)C(=O)CC[C@@H](C)CO)[C@@]4(C)CC[C@@H]32)C1
IC50 (Ca-Ski [1]): 47.1 µM

CC(=O)O[C@H]1CC[C@@]2(C)C(=CC[C@H]3[C@@H]4C[C@H](OC(C)=O)[C@H]([C@H](C)C(=O)CC[C@@H](C)CO[C@@H]5O[C@H](CO)[C@@H](O)[C@H](O)[C@H]5O)[C@@]4(C)CC[C@@H]32)C1
Activity (Ca-Ski [1]): Dose-dependent effect
IC50 (Ca-Ski [1]): 33.9 µM
IC50 [2]: 29.5 µM
IC50 (HeLa [3]): 29.5 µM
Activity (PBMC [4]): 72.09%
Activity (PBMC [5]): 27.91%
Activity (Ca-Ski [6]): inactive
Activity (Ca-Ski [7]): inactive
Activity (Ca-Ski [8]): inactive
Activity (Ca-Ski [9]): Active
Activity (Ca-Ski [10]): Active
Activity [11]: Active
Activity (HeLa [12]): Active
Activity [13]: Active
Activity (HeLa [14]): Active
Activity (Ca-Ski [15]): 1%
Activity [16]: 11%
Activity (HeLa [17]): 6%
Activity [18]: Non-toxic
Activity (Ca-Ski [19]): Active
Activity (ViBo [20]): Active
Activity (HeLa [21]): Active
Activity (Ca-Ski [22]): Active
Activity (ViBo [23]): Active
Activity (HeLa [24]): Active
